Source: ChEMBL document CHEMBL4354849, “[1,2,5]Oxadiazolo[3,4-b]pyrazine-5,6-diamine Derivatives as Mitochondrial Uncouplers for the Potential Treatment of Nonalcoholic Steatohepatitis” (J Med Chem, 2020)
Each block holds one compound with its values, some of them ahead of it. Calls of active or inactive are those of the source. The rule behind the calls is not given here.

Legend:
[1] = Induction of mitochondrial uncoupling in rat L6 cells assessed as oxygen consumption rate measured over 90 mins by oxygen consumption rate by seahorse assay; type: mitochondria, Mitochondria
L6 = test: Induction of mitochondrial uncoupling in rat L6 cells assessed as oxygen consumption rate up to 50 uM measured over 90 mins by oxygen consumption rate by seahorse assay relative to <= 50 uM BAM15; settings: Mitochondria
Procedure, shortened: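 L6 rat myoblasts were seeded at 3.5 × 10⁴ cells/well and left to adhere overnight. Medium was switched to unbuffered DMEM with pyruvate and glutamine, pH 7.4, and cells were equilibrated 1 h at 37°C without CO₂. One concentration per well, 2 wells per condition, OCR followed over 90 min. The first three post-injection readings were averaged to build the dose curve. AUC above baseline was expressed relative to BAM15 run on each plate; EC50 came from a Hill fit with the bottom fixed at 100% baseline.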

Mus musculus [2] = test: Improvement in liver fibrosis in Stelic C57BL/6 mouse model of streptozotocin-induced NASH assessed as reduction in plasma triglyceride at 10 mg/kg/day, po for 21 days; type: functional, organism-based
Mus musculus [3] = test: Effect on liver weight in Stelic C57BL/6 mouse model of streptozotocin-induced NASH at 10 mg/kg/day, po for 21 days; type: ADME, organism-based; settings: in vivo, 504 h
Mus musculus [4] = test: Induction of hyperglycemia in Stelic C57BL/6 mouse model of streptozotocin-induced NASH at 10 mg/kg/day, po for 21 days; type: organism-based; settings: in vivo, 504 h
Mus musculus [5] = test: Effect on body weight in Stelic C57BL/6 mouse model of streptozotocin-induced NASH at 10 mg/kg/day, po for 21 days; type: ADME, organism-based; settings: in vivo, 504 h
Mus musculus [6] = test: Effect on ballooning in Stelic C57BL/6 mouse model of streptozotocin-induced NASH at 10 mg/kg/day, po for 21 days; type: ADME, organism-based; settings: in vivo, 504 h
Mus musculus [7] = test: Improvement in liver fibrosis in Stelic C57BL/6 mouse model of streptozotocin-induced NASH assessed as liver fibrosis score at 10 mg/kg/day, po for 21 days by Picrosirius ed staining based assay (reference value: 0.91 +/- 0.25); type: functional
Mus musculus [8] = test: Improvement in liver fibrosis in Stelic C57BL/6 mouse model of streptozotocin-induced NASH assessed as NAS score at 10 mg/kg/day, po for 21 days (reference value: 4.6 +/- 0.7); type: functional
Mus musculus [9] = test: Improvement in liver fibrosis in Stelic C57BL/6 mouse model of streptozotocin-induced NASH assessed as effect on liver Gfap mRNA expression at 10 mg/kg/day, po for 21 days; type: functional, organism-based
Mus musculus [10] = test: Improvement in liver fibrosis in Stelic C57BL/6 mouse model of streptozotocin-induced NASH assessed as effect on liver Cd146 mRNA expression at 10 mg/kg/day, po for 21 days; type: functional, organism-based
Mus musculus [11] = test: Improvement in liver fibrosis in Stelic C57BL/6 mouse model of streptozotocin-induced NASH assessed as increase in plasma cholesterol at 10 mg/kg/day, po for 21 days; type: functional, organism-based
Mus musculus [12] = test: Improvement in liver fibrosis in Stelic C57BL/6 mouse model of streptozotocin-induced NASH assessed as effect on plasma AST level at 10 mg/kg/day, po for 21 days; type: functional, organism-based
Mus musculus [13] = test: Effect on food intake in Stelic C57BL/6 mouse model of streptozotocin-induced NASH assessed as reduction in food intake at 10 mg/kg/day, po for 21 days; type: ADME, organism-based; parameters: scale not given: the % may be the effect or the level left; settings: in vivo, 504 h

- EC50 [1]: 30000 nM
- Activity (L6): 45%
Compound: Oc1ccc(F)c(Nc2nc3nonc3nc2Nc2ccccc2F)c1

- EC50 [1]: 1100 nM
- Activity (L6): 53%
Compound: FC(F)(F)Oc1cccc(Nc2nc3nonc3nc2Nc2cccc(OC(F)(F)F)c2)c1

- Activity (Mus musculus [13]): 23%
Compound: CCCc1nc2c(C)cc(-c3nc4ccccc4n3C)cc2n1Cc1ccc(-c2ccccc2C(=O)O)cc1 [TELMISARTAN]
- Activity (Mus musculus [2]): Active
- Activity (Mus musculus [3]): Toxic
- Activity (Mus musculus [4]): Toxic
- Activity (Mus musculus [5]): Toxic
- Activity (Mus musculus [6]): Non-Toxic
- Activity (Mus musculus [7]): 0.6
- Activity (Mus musculus [8]): 2.9
- Activity (Mus musculus [9]): inactive
- Activity (Mus musculus [10]): inactive
- Activity (Mus musculus [11]): Active
- Activity (Mus musculus [12]): inactive

- EC50 [1]: 1000 nM
- Activity (L6): 39%
Compound: FC(F)(F)c1ccccc1Nc1nc2nonc2nc1Nc1ccccc1C(F)(F)F
